{"source": "ChEMBL document CHEMBL2177085", "about": "(J Med Chem, 2012)", "key": {"HT-29 [1]": {"test_system": "HT-29", "experiment": "Cytotoxic activity against human HT-29 cells assessed as cell viability at 2.6 uM incubated for 3 days by MTT assay", "format": "functional", "conditions": "HT-29, 72 h, read-out: Activity", "how_it_was_run": "(§1)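 MTT viability: exponentially growing cells, 10 000 viable cells/well in RPMI plated overnight, then exposed to test compounds for 3 days (HT-29, Molm-14) or 5 days (Mkn-45) at 37 °C, 5% CO2. MTT added for 4 h, then SDS/HCl solubilization overnight and absorbance read at 562 nm. Viability is expressed relative to untreated cells (100%). Triplicate.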"}, "MKN-45 [2]": {"test_system": "MKN-45", "experiment": "Cytotoxic activity against human MKN45 cells assessed as cell viability at 0.5 uM incubated for 5 days by MTT assay", "format": "functional", "conditions": "MKN-45, 120 h, read-out: Activity", "how_it_was_run": "as §1"}, "MKN-45 [3]": {"test_system": "MKN-45", "experiment": "Induction of apoptosis in human MKN45 assessed as accumulation at subG1 phase at 5 uM incubated for 7 days by flow cytometry (reference value: 10.9 +/- 3.2%)", "format": "functional"}, "HT-29 [4]": {"test_system": "HT-29", "experiment": "Cytotoxic activity against human HT-29 cells assessed as cell viability at 26 uM incubated for 3 days by MTT assay", "format": "functional", "conditions": "HT-29, 72 h, read-out: Activity", "how_it_was_run": "as §1"}, "MKN-45 [5]": {"test_system": "MKN-45", "experiment": "Cytotoxic activity against human MKN45 cells assessed as cell viability at 10 uM incubated for 5 days by MTT assay", "format": "functional", "conditions": "MKN-45, 120 h, read-out: Activity", "how_it_was_run": "as §1"}, "MKN-45 [6]": {"test_system": "MKN-45", "experiment": "Cytotoxic activity against human MKN45 cells assessed as cell viability at 20 uM incubated for 5 days by MTT assay", "format": "functional", "conditions": "MKN-45, 120 h, read-out: Activity", "how_it_was_run": "as §1"}, "HUVEC [7]": {"test_system": "HUVEC", "experiment": "Induction of apoptosis in human HUVEC assessed as accumulation at subG1 phase at 2.6 uM incubated for 4 days by flow cytometry (reference value: 15.4 +/- 1.5%)", "format": "functional"}, "[8]": {"target": "T1, Receptor-type tyrosine-protein kinase FLT3 (Homo sapiens, UniProt P36888)", "T1 sequence (P36888 whole entry)": "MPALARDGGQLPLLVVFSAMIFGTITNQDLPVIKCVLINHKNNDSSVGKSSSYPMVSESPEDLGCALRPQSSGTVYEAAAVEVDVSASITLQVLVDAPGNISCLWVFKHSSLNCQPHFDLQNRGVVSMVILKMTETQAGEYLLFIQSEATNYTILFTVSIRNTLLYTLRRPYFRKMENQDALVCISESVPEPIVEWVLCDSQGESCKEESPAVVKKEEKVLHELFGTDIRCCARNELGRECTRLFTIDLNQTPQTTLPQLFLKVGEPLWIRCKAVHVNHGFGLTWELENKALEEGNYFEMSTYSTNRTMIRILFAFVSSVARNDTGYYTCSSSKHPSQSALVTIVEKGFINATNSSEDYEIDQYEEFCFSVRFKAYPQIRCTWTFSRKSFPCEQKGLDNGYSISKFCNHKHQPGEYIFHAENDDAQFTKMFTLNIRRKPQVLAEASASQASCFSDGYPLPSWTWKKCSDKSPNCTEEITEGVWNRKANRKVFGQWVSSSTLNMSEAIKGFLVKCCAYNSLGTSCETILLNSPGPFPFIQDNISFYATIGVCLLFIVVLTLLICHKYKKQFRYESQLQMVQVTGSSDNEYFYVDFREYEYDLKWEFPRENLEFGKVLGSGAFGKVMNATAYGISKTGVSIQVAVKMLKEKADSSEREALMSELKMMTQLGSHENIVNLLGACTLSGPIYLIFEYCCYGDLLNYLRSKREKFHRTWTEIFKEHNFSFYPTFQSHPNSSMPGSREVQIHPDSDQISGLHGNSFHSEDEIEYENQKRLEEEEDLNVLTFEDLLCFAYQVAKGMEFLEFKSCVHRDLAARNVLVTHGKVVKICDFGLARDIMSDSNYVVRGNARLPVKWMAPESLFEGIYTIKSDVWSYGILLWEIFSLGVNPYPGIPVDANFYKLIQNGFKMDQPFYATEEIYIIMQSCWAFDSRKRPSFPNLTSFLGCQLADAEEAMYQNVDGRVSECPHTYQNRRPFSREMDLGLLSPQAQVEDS", "experiment": "Inhibition of FLT3", "how_it_was_run": "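Run as an outsourced kinase profiling service (Millipore IC50 Profiler), with the protocol referred to the provider. Gives IC50 values and residual activity at 10 μM test compound. Compounds tested in duplicate.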"}, "HT-29 [9]": {"test_system": "HT-29", "experiment": "Cytotoxic activity against human HT-29 cells assessed as cell viability at 52 uM incubated for 3 days by MTT assay", "format": "functional", "conditions": "HT-29, 72 h, read-out: Activity", "how_it_was_run": "as §1"}, "[10]": {"experiment": "Inhibition of angiogenesis in chick embryo model assessed as reduction in vessel growth at 26 nM incubated for 24 hrs", "format": "functional, Gallus gallus", "how_it_was_run": "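White leghorn eggs incubated at 37.5 °C, 62% humidity. At 70 h, albumen removed and shell windowed. From 75 h, 15 agarose pellets (from a 26 mM DMSO stock in 2% agarose; final concentration 26 nM) placed on the area vasculosa.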"}, "[11]": {"target": "Glycogen synthase kinase-3 beta (Homo sapiens, UniProt P49841)", "sequence (P49841 whole entry)": "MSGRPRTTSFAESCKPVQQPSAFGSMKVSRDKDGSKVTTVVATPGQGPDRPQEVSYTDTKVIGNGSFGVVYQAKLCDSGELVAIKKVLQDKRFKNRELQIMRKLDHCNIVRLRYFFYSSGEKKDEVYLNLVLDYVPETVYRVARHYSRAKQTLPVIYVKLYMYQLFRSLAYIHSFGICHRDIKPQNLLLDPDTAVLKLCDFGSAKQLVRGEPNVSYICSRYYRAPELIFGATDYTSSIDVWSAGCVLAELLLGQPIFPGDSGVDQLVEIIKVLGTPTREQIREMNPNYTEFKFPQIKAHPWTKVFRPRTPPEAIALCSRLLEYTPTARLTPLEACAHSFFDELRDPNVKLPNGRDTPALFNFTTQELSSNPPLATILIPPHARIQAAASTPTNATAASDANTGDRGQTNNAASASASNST", "experiment": "Inhibition of GSK3beta", "how_it_was_run": "(§2)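 IC50 determined by a commercial kinase profiling service (Millipore IC50 Profiler); duplicate testing.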"}, "MKN-45 [12]": {"test_system": "MKN-45", "experiment": "Induction of apoptosis in human MKN45 assessed as accumulation at subG1 phase at 10 uM incubated for 7 days by flow cytometry (reference value: 10.9 +/- 3.2%)", "format": "functional"}, "MKN-45 [13]": {"test_system": "MKN-45", "experiment": "Induction of apoptosis in human MKN45 assessed as accumulation at subG1 phase at 15 uM incubated for 7 days by flow cytometry (reference value: 10.9 +/- 3.2%)", "format": "functional"}, "MKN-45 [14]": {"test_system": "MKN-45", "experiment": "Cytotoxic activity against human MKN45 cells assessed as cell viability at 5 uM incubated for 5 days by MTT assay", "format": "functional", "conditions": "MKN-45, 120 h, read-out: Activity", "how_it_was_run": "as §1"}, "MKN-45 [15]": {"test_system": "MKN-45", "experiment": "Cytotoxic activity against human MKN45 cells assessed as cell viability at 50 uM incubated for 5 days by MTT assay", "format": "functional", "conditions": "MKN-45, 120 h, read-out: Activity", "how_it_was_run": "as §1"}, "MKN-45 [16]": {"test_system": "MKN-45", "experiment": "Cytotoxic activity against human MKN45 cells assessed as cell viability at 1 uM incubated for 5 days by MTT assay", "format": "functional", "conditions": "MKN-45, 120 h, read-out: Activity", "how_it_was_run": "as §1"}, "MKN-45 [17]": {"test_system": "MKN-45", "experiment": "Induction of apoptosis in human MKN45 assessed as accumulation at subG1 phase at 20 uM incubated for 7 days by flow cytometry (reference value: 10.9 +/- 3.2%)", "format": "functional"}, "HT-29 [18]": {"test_system": "HT-29", "experiment": "Cytotoxic activity against human HT-29 cells assessed as cell viability at 7.9 uM incubated for 3 days by MTT assay", "format": "functional", "conditions": "HT-29, 72 h, read-out: Activity", "how_it_was_run": "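HT-29 cells in exponential growth were seeded at 10 000 viable cells per well in RPMI and left overnight. They were then exposed to compound for 3 days at 37 °C under 5% CO₂. MTT was added for 4 h, followed by overnight solubilisation in 10% SDS/0.01 M HCl and absorbance at 562 nm. Viability is expressed as % of untreated cells (100%), in triplicate.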"}, "MKN-45 [19]": {"test_system": "MKN-45", "experiment": "Induction of apoptosis in human MKN45 assessed as accumulation at subG1 phase at 1 uM incubated for 7 days by flow cytometry (reference value: 10.9 +/- 3.2%)", "format": "functional"}, "[20]": {"target": "Vascular endothelial growth factor receptor 2 (Homo sapiens, UniProt P35968)", "sequence (P35968 whole entry)": "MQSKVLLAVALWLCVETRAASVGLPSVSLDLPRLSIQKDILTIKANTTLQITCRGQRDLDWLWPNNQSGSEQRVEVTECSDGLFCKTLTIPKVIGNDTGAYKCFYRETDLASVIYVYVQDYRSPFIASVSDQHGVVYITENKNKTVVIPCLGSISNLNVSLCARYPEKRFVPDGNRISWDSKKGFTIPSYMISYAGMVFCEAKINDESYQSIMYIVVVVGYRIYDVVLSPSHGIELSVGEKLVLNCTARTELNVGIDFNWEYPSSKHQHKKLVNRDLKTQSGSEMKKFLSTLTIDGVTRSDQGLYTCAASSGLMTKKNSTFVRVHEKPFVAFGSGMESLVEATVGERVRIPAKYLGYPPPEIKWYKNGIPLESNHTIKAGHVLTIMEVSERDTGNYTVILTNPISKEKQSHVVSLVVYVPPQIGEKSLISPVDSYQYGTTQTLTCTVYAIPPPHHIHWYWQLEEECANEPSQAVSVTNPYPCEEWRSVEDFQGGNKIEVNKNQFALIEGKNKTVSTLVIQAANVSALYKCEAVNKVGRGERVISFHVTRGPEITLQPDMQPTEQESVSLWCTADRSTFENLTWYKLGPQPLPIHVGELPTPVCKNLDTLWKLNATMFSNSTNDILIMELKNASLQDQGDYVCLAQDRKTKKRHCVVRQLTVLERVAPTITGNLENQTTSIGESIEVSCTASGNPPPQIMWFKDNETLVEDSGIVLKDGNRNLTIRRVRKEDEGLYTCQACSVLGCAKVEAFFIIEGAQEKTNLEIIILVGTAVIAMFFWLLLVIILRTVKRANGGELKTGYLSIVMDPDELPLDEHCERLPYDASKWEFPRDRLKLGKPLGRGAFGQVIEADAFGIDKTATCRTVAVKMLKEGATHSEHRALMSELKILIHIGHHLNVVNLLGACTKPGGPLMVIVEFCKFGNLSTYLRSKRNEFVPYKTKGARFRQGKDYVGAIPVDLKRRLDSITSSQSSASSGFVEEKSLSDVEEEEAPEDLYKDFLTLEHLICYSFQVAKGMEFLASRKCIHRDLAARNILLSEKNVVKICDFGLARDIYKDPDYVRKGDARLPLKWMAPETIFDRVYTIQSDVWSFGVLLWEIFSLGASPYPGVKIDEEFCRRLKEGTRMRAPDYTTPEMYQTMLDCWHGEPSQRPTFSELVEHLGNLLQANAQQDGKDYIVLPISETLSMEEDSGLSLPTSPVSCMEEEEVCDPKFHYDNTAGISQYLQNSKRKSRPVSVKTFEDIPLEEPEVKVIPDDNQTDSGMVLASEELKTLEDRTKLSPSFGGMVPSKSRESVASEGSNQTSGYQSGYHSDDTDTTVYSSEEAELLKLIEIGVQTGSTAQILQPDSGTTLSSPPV", "experiment": "Inhibition of VEGFR2", "how_it_was_run": "as §2"}, "HUVEC [21]": {"test_system": "HUVEC", "experiment": "Induction of apoptosis in human HUVEC assessed as accumulation at subG1 phase at 0.79 uM incubated for 4 days by flow cytometry (reference value: 15.4 +/- 1.5%)", "format": "functional"}}, "data": [{"smiles": "COc1cc(C2=C(c3c[nH]c4ccncc34)C(=O)NC2=O)cc(OC)c1OC", "values": [{"measurement": "viability at 2.6 µM", "setting": "HT-29 [1]", "result": 90.8, "unit": "%"}, {"measurement": "viability at 0.5 µM", "setting": "MKN-45 [2]", "result": 99.1, "unit": "%"}, {"measurement": "Activity", "setting": "MKN-45 [3]", "result": 15.7, "unit": "%"}, {"measurement": "viability at 26 µM", "setting": "HT-29 [4]", "result": 56.5, "unit": "%"}, {"measurement": "viability at 10 µM", "setting": "MKN-45 [5]", "result": 98.6, "unit": "%"}, {"measurement": "viability at 20 µM", "setting": "MKN-45 [6]", "result": 89.4, "unit": "%"}, {"measurement": "Activity", "setting": "HUVEC [7]", "result": 46.3, "unit": "%"}, {"measurement": "IC50", "setting": "[8]", "result": "≥ 3", "unit": "µM"}, {"measurement": "viability at 52 µM", "setting": "HT-29 [9]", "result": 47.4, "unit": "%"}, {"measurement": "inhibition (INH)", "setting": "[10]", "result": 40, "unit": "%"}, {"measurement": "IC50", "setting": "[11]", "result": 40, "unit": "nM"}, {"measurement": "Activity", "setting": "MKN-45 [12]", "result": 21.5, "unit": "%"}, {"measurement": "Activity", "setting": "MKN-45 [13]", "result": 25.7, "unit": "%"}, {"measurement": "viability at 5 µM", "setting": "MKN-45 [14]", "result": 99, "unit": "%"}, {"measurement": "viability at 50 µM", "setting": "MKN-45 [15]", "result": 82.5, "unit": "%"}, {"measurement": "viability at 1 µM", "setting": "MKN-45 [16]", "result": 100, "unit": "%"}, {"measurement": "Activity", "setting": "MKN-45 [17]", "result": 31.6, "unit": "%"}, {"measurement": "viability at 7.9 µM", "setting": "HT-29 [18]", "result": 61.5, "unit": "%"}, {"measurement": "Activity", "setting": "MKN-45 [19]", "result": 8.8, "unit": "%"}, {"measurement": "IC50", "setting": "[20]", "result": 590, "unit": "nM"}, {"measurement": "Activity", "setting": "HUVEC [21]", "result": 31.3, "unit": "%"}]}]}
